Results published in ChEMBL document CHEMBL4130578, “Synthesis, biological evaluation and structure-activity relationship studies of hederacolchiside E and its derivatives as potential anti-Alzheimer agents” (Eur J Med Chem, 2018).

How the values were obtained:
[1] = test system: PC-12; experiment: Cytotoxicity against rat PC12 cells assessed as decrease in cell viability at high concentration after 12 hrs by MTT assay; type: cell-based; conditions: pc-12, 12 h
[2] = test system: PC-12; experiment: Cytoprotection against amyloid beta (1 to 42)-induced cell injury in rat PC12 cells assessed as cell viability at 10 uM preincubated for 12 hrs followed by amyloid beta (1 to 42) addition measured after 12 hrs by MTT assay (reference value: 55.3 +/- 1.5%); type: functional; conditions: read-out: Activity
[3] = test system: PC-12; experiment: Cytoprotection against amyloid beta (1 to 42)-induced cell injury in rat PC12 cells assessed as cell viability at 50 uM preincubated for 12 hrs followed by amyloid beta (1 to 42) addition measured after 12 hrs by MTT assay (reference value: 55.3 +/- 1.5%); type: functional; conditions: read-out: Activity
[4] = test system: PC-12; experiment: Cytoprotection against amyloid beta (1 to 42)-induced damage in rat PC12 cells assessed as reduction in intracellular MDA level preincubated with cells followed by amyloid beta (1 to 42) addition measured after 24 hrs by TBA assay; type: functional, cell-based
Method in brief: (§1)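 For the MDA readout, PC12 cells were given 40 µM Aβ1-42 for 24 h with or without compound (10, 50, 100 µM). Samples were mixed with two volumes of TBA reagent (0.375% TBA, 15% trichloroacetic acid, 0.1 mM EDTA) and heated at 95 °C for 40 min. After cooling and centrifugation at 3000 × g for 10 min, supernatant A532 was read. Mean ± SD, n = 3.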

[5] = test system: PC-12; experiment: Cytoprotection against amyloid beta (1 to 42)-induced cell injury in rat PC12 cells assessed as cell viability at 100 uM preincubated for 12 hrs followed by amyloid beta (1 to 42) addition measured after 12 hrs by MTT assay (reference value: 55.3 +/- 1.5%); type: functional; conditions: read-out: Activity
[6] = test system: PC-12; experiment: Cytoprotection against amyloid beta (1 to 42)-induced oxidative damage in rat PC12 cells assessed as intracellular ROS level at 100 uM preincubated with cells followed by amyloid beta (1 to 42) addition measured after 24 hrs by DCFH-DA staining based flow cytometry (reference value: 51.4%); type: functional
[7] = test system: PC-12; experiment: Cytoprotection against amyloid beta (1 to 42)-induced oxidative damage in rat PC12 cells assessed as intracellular ROS level at 10 uM preincubated with cells followed by amyloid beta (1 to 42) addition measured after 24 hrs by DCFH-DA staining based flow cytometry (reference value: 51.4%); type: functional
[8] = test system: PC-12; experiment: Cytoprotection against amyloid beta (1 to 42)-induced damage in rat PC12 cells assessed as intracellular MDA level at 10 uM preincubated with cells followed by amyloid beta (1 to 42) addition measured after 24 hrs by TBA assay; type: functional; method in brief: as §1
[9] = test system: PC-12; experiment: Cytoprotection against amyloid beta (1 to 42)-induced damage in rat PC12 cells assessed as intracellular MDA level at 50 uM preincubated with cells followed by amyloid beta (1 to 42) addition measured after 24 hrs by TBA assay; type: functional; method in brief: as §1
[10] = test system: PC-12; experiment: Cytoprotection against amyloid beta (1 to 42)-induced damage in rat PC12 cells assessed as intracellular MDA level at 100 uM preincubated with cells followed by amyloid beta (1 to 42) addition measured after 24 hrs by TBA assay; type: functional; method in brief: as §1
[11] = test system: PC-12; experiment: Cytoprotection against amyloid beta (1 to 42)-induced toxicity in rat PC12 cells assessed as LDH release at 10 uM preincubated with cells followed by amyloid beta (1 to 42) addition measured after 24 hrs by LDH assay (reference value: 153%); type: functional
[12] = test system: PC-12; experiment: Cytoprotection against amyloid beta (1 to 42)-induced toxicity in rat PC12 cells assessed as LDH release at 100 uM preincubated with cells followed by amyloid beta (1 to 42) addition measured after 24 hrs by LDH assay (reference value: 153%); type: functional
[13] = test system: PC-12; experiment: Cytoprotection against H2O2-induced cell injury in rat PC12 cells assessed as increase in cell viability preincubated for 12 hrs followed by H2O2 addition measured after 12 hrs by MTT assay; type: functional, cell-based
Method in brief: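 PC12 cells grown in RPMI-1640 with 15% FBS and penicillin/streptomycin, subcultured every 2 days and cultured 8 days before use. Cells seeded at 1 × 10^4/well, after 12 h pretreated with compound 12 h, then exposed to 200 µM H2O2 for 12 h. MTT added for 4 h, formazan dissolved in DMSO, OD 490 nm read. Viability given as % of untreated control, mean ± SD, n = 3, ANOVA with Dunnett's test.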

[14] = test system: PC-12; experiment: Cytoprotection against amyloid beta (1 to 42)-induced oxidative damage in rat PC12 cells assessed as reduction in intracellular ROS level preincubated with cells followed by amyloid beta (1 to 42) addition measured after 24 hrs by DCFH-DA staining based flow cytometry; type: functional, cell-based
[15] = test system: PC-12; experiment: Cytoprotection against amyloid beta (1 to 42)-induced toxicity in rat PC12 cells assessed as LDH release at 50 uM preincubated with cells followed by amyloid beta (1 to 42) addition measured after 24 hrs by LDH assay (reference value: 153%); type: functional
[16] = test system: PC-12; experiment: Cytoprotection against amyloid beta (1 to 42)-induced oxidative damage in rat PC12 cells assessed as intracellular ROS level at 50 uM preincubated with cells followed by amyloid beta (1 to 42) addition measured after 24 hrs by DCFH-DA staining based flow cytometry (reference value: 51.4%); type: functional

Row | SMILES | Activity [1] | viability at 10 µM [2] [%] | viability at 50 µM [3] [%] | Activity [4] | viability at 100 µM [5] [%] | Activity [6] [%] | Activity [7] [%] | Activity [8] [nmol/mL] | Activity [9] [nmol/mL] | Activity [10] [nmol/mL] | Activity [11] [%] | Activity [12] [%] | Activity [13] | Activity [14] | Activity [15] [%] | Activity [16] [%]
1 | C[C@@H]1O[C@@H](O[C@H]2[C@H](O[C@H]3CC[C@]4(C)[C@H]5CC=C6[C@@H]7CC(C)(C)CC[C@]7(C(=O)O[C@@H]7O[C@H](CO[C@@H]8O[C@H](CO)[C@@H](O)[C@H](O)[C@H]8O)[C@@H](O)[C@H](O)[C@H]7O)CC[C@@]6(C)[C@]5(C)CC[C@H]4C3(C)C)OC[C@H](O[C@@H]3O[C@H](CO)[C@@H](O)[C@H](O)[C@H]3O)[C@@H]2O)[C@H](O)[C@H](O)[C@H]1O | Toxic | 29.5 | 19.8 | – | – | – | – | – | – | – | – | – | – | – | – | –
2 | C[C@@H]1O[C@@H](O[C@H]2[C@H](O[C@H]3CC[C@]4(C)[C@H]5CC=C6[C@@H]7CC(C)(C)CC[C@]7(C(=O)O[C@@H]7O[C@H](CO)[C@@H](O)[C@H](O)[C@H]7O)CC[C@@]6(C)[C@]5(C)CC[C@H]4C3(C)C)OC[C@H](O[C@@H]3O[C@H](CO)[C@@H](O)[C@H](O)[C@H]3O)[C@@H]2O)[C@H](O)[C@H](O)[C@H]1O | Toxic | 14.5 | 10.3 | – | – | – | – | – | – | – | – | – | – | – | – | –
3 | C[C@@H]1O[C@@H](O[C@H]2[C@H](O[C@H]3CC[C@]4(C)[C@H]5CC=C6[C@@H]7CC(C)(C)CC[C@]7(C(=O)O[C@@H]7O[C@H](CO[C@@H]8O[C@H](CO)[C@@H](O[C@@H]9O[C@@H](C)[C@H](O)[C@@H](O)[C@H]9O)[C@H](O)[C@H]8O)[C@@H](O)[C@H](O)[C@H]7O)CC[C@@]6(C)[C@]5(C)CC[C@H]4C3(C)C)OC[C@H](O[C@@H]3O[C@H](CO)[C@@H](O)[C@H](O)[C@H]3O)[C@@H]2O)[C@H](O)[C@H](O)[C@H]1O | – | 57 | 65.8 | Dose-dependent effect | 70.4 | 29.2 | 43 | 2.5 | 1.9 | 1.3 | 147.4 | 126.7 | Dose-dependent effect | Dose-dependent effect | 138.5 | 35
4 | C[C@@H]1O[C@@H](O[C@H]2[C@H](O[C@H]3CC[C@]4(C)[C@H]5CC=C6[C@@H]7CC(C)(C)CC[C@]7(C(=O)O[C@@H]7O[C@H](CO[C@@H]8O[C@H](CO)[C@@H](O[C@@H]9O[C@@H](C)[C@H](O)[C@@H](O)[C@H]9O)[C@H](O)[C@H]8O)[C@@H](O)[C@H](O)[C@H]7O)CC[C@@]6(C)[C@]5(C)CC[C@H]4C3(C)C)OC[C@H](O[C@@H]3O[C@@H](C)[C@H](O)[C@@H](O)[C@H]3O)[C@@H]2O)[C@H](O)[C@H](O)[C@H]1O | – | 61.4 | 68.4 | – | 74.6 | – | – | – | – | – | – | – | Dose-dependent effect | – | – | –
5 | C[C@@H]1O[C@@H](O[C@H]2[C@H](O[C@H]3CC[C@]4(C)[C@H]5CC=C6[C@@H]7CC(C)(C)CC[C@]7(C(=O)O[C@@H]7O[C@H](CO[C@@H]8O[C@H](CO)[C@@H](O[C@@H]9O[C@@H](C)[C@H](O)[C@@H](O)[C@H]9O)[C@H](O)[C@H]8O)[C@@H](O)[C@H](O)[C@H]7O)CC[C@@]6(C)[C@]5(C)CC[C@H]4C3(C)C)OC[C@H](O[C@@H]3OC[C@H](O)[C@H](O)[C@H]3O)[C@@H]2O)[C@H](O)[C@H](O)[C@H]1O | – | 58.3 | 59.7 | – | – | – | – | – | – | – | – | – | Dose-dependent effect | – | – | –
